In ChEMBL document CHEMBL1121686 (J Med Chem, 1981) one finds Dose, Total excretion and Toxicity data, which are given here for two compounds.

Series [1] relates to Rattus norvegicus. In words: (§1) Percent dose excreted in 0-48 hours administered ip to male rat. The series is classed as functional. An outline of the steps:
(§2)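 Young adult male Sprague-Dawley rats were dosed i.p. with N-hydroxyacetaminophen in aqueous solution at 1.0 and 2.0 mmol/kg. Animals were held in metabolic cages with standard feed and water ad libitum, and urine was collected over 48 h. Quantitation was by gradient HPLC, using response factors from standard solutions.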

The species entered for series [2] is Rattus norvegicus. In words: (§3) Percent total excretion of 3-(thiomethyl)acetaminophen glucuronide. The series is classed as functional. The essentials:
(§4)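 Urine was collected for 48 h from dosed rats or mice kept in metabolic cages. It was filtered (0.5 μm) and separated by reverse-phase HPLC at 2 mL/min, starting in phosphate-buffered solvent at pH 7.2. After a 4 min delay, methanol was raised linearly to 50% over 18 min. Detection was at 254 and 280 nm. Each metabolite was quantified from peak area using response factors from standards and expressed as % of total excreted metabolites.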

The species entered for series [3] is Rattus norvegicus. In words: (§5) Percent total excretion of 3-(thiomethyl)acetaminophen sulfate. Type of series: functional. The essentials: as §4
The species entered for series [4] is Rattus norvegicus. In words: (§6) Percent total excretion of 3-methoxyacetaminophen glucuronide. Type of series: functional. An outline of the steps:
as §4

For series [5], the species on record is Rattus norvegicus. The series is described as follows: (§7) Percent total excretion of N-methoxyacetaminophen glucuronide. Type of series: functional. The essentials: as §4
The species entered for series [6] is Rattus norvegicus. The series is described as follows: (§8) Percent total excretion of N-methoxyacetaminophen sulfate. Type of series: functional. An outline of the steps:
as §4

Series [7] is filed under the species Rattus norvegicus. The series is described as follows: (§9) Percent total excretion of acetaminophen. The series is classed as functional. The essentials: as §4
Series [8] is filed under the species Rattus norvegicus. The series is described as follows: (§10) Percent total excretion of acetaminophen glucuronide. The series is classed as functional. The essentials:
as §4

For series [9], the species on record is Rattus norvegicus. The series is described as follows: Percent total excretion of acetaminophen sulfate. The series is classed as functional. The essentials:
as §4

Series [10] is filed under the species Rattus norvegicus. In words: (§11) Percent total excretion of acetaminophen-mercapturic acid. Type of series: functional. An outline of the steps: as §4
For series [11], the system named is Mus musculus. The series is described as follows: Percent dose excreted in 0-48 hours administered ip to male mouse. Type of series: ADME, organism-based. The following applies: in vivo. An outline of the steps: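 Young adult male Swiss mice, previously housed on pine wood-chip bedding, received N-hydroxyacetaminophen in aqueous solution i.p. at 2.0 mmol/kg. They were then kept in metabolic cages with standard feed and water ad libitum. Urine was collected for 48 h and analysed by gradient reverse-phase HPLC, with peak areas calibrated against standard solutions.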

Series [12] concerns Rattus norvegicus. The series is described as §1. The series is classed as ADME, organism-based. The following applies: in vivo. The essentials:
as §2

The nature of series [13]: as §5. Type of series: ADME. The essentials:
as §4

The nature of series [14]: as §6. Type of series: ADME. The essentials:
as §4

Series [15] in a line: as §7. Type of series: ADME. The essentials:
as §4

Series [16] has as its system Rattus norvegicus. In words: The compound tested for toxicity in liver against male rat after intraperitoneal administration of 1.0 mmol/kg. Type of series: organism-based. The following applies: in vivo, ip. The essentials: (§12)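 Young adult male Sprague-Dawley rats dosed intraperitoneally at 1.0 or 2.0 mmol/kg in aqueous solution. Animals were kept in metabolic cages with food and water ad libitum, and urine was collected over 48 h. Liver and kidney were examined histologically at 48 h. Liver was graded as vacuolation (1+) or centrilobular necrosis (2+, 3+, 4+); kidney was graded as deep cortical tubular necrosis.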

In series [17] the test system is Rattus norvegicus. In words: The compound tested for toxicity in liver against male rat after intraperitoneal administration of 2.0 mmol/kg. As to conditions: in vivo, ip. The series is classed as organism-based. The essentials:
as §12

Series [18] is described as follows: as §8. Type of series: ADME. The essentials:
as §4

Series [19] can be described thus: as §9. The series is classed as ADME. An outline of the steps: as §4
Series [20] can be described thus: as §10. The series is classed as ADME. The essentials:
as §4

Series [21] is described as follows: as §11. Type of series: ADME. The essentials:
as §4

A short description of series [22]: as §3. The series is classed as ADME. The essentials:
as §4

Series [23] relates to Mus musculus. The series is described as follows: The compound tested for toxicity in kidney against male mouse after intraperitoneal administration of 2.0 mmol/kg. Type of series: organism-based. As to conditions: in vivo, ip. An outline of the steps:
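Young adult male Swiss mice given a single intraperitoneal dose of 2.0 mmol/kg in aqueous solution. Animals were held in metabolic cages with standard feed and water ad libitum, and urine was collected for 48 h. At 48 h, liver and kidneys were taken for histology. Liver was scored as vacuolation (1+) or centrilobular necrosis (2+ to 4+); kidney was scored as deep cortical tubular necrosis.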

For series [24], the system named is Rattus norvegicus. The series is described as follows: The compound tested for toxicity in kidney against male rat after intraperitoneal administration of 1.0 mmol/kg. The series is classed as organism-based. The following applies: in vivo, ip. An outline of the steps:
as §12

Series [25] deals with Rattus norvegicus. In words: The compound tested for toxicity in kidney against male rat after intraperitoneal administration of 2.0 mmol/kg; Positive. Type of series: organism-based. As to conditions: in vivo, ip. An outline of the steps: as §12
The species entered for series [26] is Rattus norvegicus. In words: Percent total excretion of acetaminophen cysteine conjugate. The series is classed as functional. An outline of the steps: as §4
The subject of series [27] is Mus musculus. The series is described as follows: The compound tested for toxicity in liver against male mouse after intraperitoneal administration of 2.0 mmol/kg. The following applies: in vivo, ip.
A short description of series [28]: Percent of total excretion of 3-(thiomethyl)acetaminophen glucuronide. Type of series: ADME. The essentials:
as §4

A short description of series [29]: Percent of total excretion of 3-(thiomethyl)acetaminophen sulfate. Type of series: ADME. The essentials: as §4
The nature of series [30]: Percent of total excretion of N-hydroxyacetaminophen glucuronide. The series is classed as ADME. An outline of the steps:
as §4

A short description of series [31]: Percent of total excretion of N-hydroxyacetaminophen sulfate. The series is classed as ADME. An outline of the steps: as §4
Series [32] is described as follows: Percent of total excretion of N-methoxyacetaminophen glucuronide. Type of series: ADME. An outline of the steps: as §4
Series [33] can be described thus: Percent of total excretion of N-methoxyacetaminophen sulfate. The series is classed as ADME. The essentials: as §4
Series [34] in a line: Percent of total excretion of acetaminophen. Type of series: ADME. The essentials:
as §4

Series [35] in a line: Percent of total excretion of acetaminophen cysteine conjugate. The series is classed as ADME. An outline of the steps: as §4
A short description of series [36]: Percent of total excretion of acetaminophen glucuronide. Type of series: ADME. An outline of the steps: as §4
The nature of series [37]: Percent of total excretion of acetaminophen sulfate. The series is classed as ADME. The essentials: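 Rats (male Sprague-Dawley, 1.0 or 2.0 mmol/kg ip) and Swiss mice (males 2.0 mmol/kg ip; females 2.0 mmol/kg iv or 10 mmol/kg intragastric) dosed in aqueous solution. Urine was collected over 0–48 h in metabolic cages. Filtered urine went through gradient HPLC (pH 7.2 buffer, 0→50% methanol; 254/280 nm), quantified against standard peak-area response factors. Values are % of total excreted metabolites.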

The nature of series [38]: Percent of total excretion of acetaminophen-mercapturic acid. The series is classed as ADME. The essentials: as §4
Series [39] deals with Mus musculus. The series is described as follows: The compound tested for toxicity in liver against female mouse after intragastric administration of 10 mmol/kg; signifies centrilobular necrosis of liver. Type of series: organism-based. As to conditions: in vivo, po. The essentials: (§13)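 Young adult female Swiss mice, previously housed on pine wood-chip bedding. The sodium salt was given in aqueous solution at 2.0 mmol/kg intravenously or 10 mmol/kg intragastrically. Animals were housed in metabolic cages with feed and water ad libitum for 48 h, with urine collected throughout. At 48 h, liver and kidneys were assessed histologically. Liver was graded as vacuolation (1+) or centrilobular necrosis (2+ to 4+); kidney was graded as deep cortical tubular necrosis.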

Series [40] deals with Mus musculus. The series is described as follows: The compound tested for toxicity in liver against female mouse after intravenous administration of 2.0 mmol/kg; signifies centrilobular necrosis of liver. Type of series: organism-based. The following applies: in vivo. An outline of the steps: as §13
For series [41], the system named is Mus musculus. In words: The compound tested for toxicity in kidney against female mouse after intravenous administration of 2.0 mmol/kg; Normal. The series is classed as organism-based. As to conditions: in vivo. An outline of the steps:
as §13

Series [42] can be described thus: Percent of total excretion of 3-methoxyacetaminophen glucuronide. Type of series: ADME. The essentials: as §4
The subject of series [43] is Mus musculus. The series is described as follows: The compound tested for toxicity in kidney against female mouse after intragastric administration of 10.0 mmol/kg; Normal. The following applies: in vivo.

Values joined by “and” are separate entries in the source; they are usually repeats but may differ in a detail not shown here. Equal values may be shown once.

With `CC(=O)N(O)c1ccc(O)cc1`, the Dose in the series with Rattus norvegicus [1] stood at 70.9%; with Mus musculus [11], 41.5%; in the series with Rattus norvegicus [12], 55%. Further, the Total excretion stood at 1.9% in the series listed under Rattus norvegicus [2]; 5.1% in the series listed under Rattus norvegicus [3]; 0% in the series filed under Rattus norvegicus [4]; 1.5% in the series listed under Rattus norvegicus [5]; 8.1% in the series filed under Rattus norvegicus [6]; 7% in the series filed under Rattus norvegicus [7]. Besides, the Total excretion was 10.8% in the series listed under Rattus norvegicus [8]; 51.3% in the series filed under Rattus norvegicus [9]; 14.5% in the series listed under Rattus norvegicus [10]; 9% and 15.9% in series [13]; 0% in series [14]; 2.3% and 3.4% in series [15]. Further, the Total excretion in series [18] was 2.7% and 3%; in [19] it was 5% and 4.5%; in series [20] it was 18% and 25.9%; in [21] it was 13.2% and 6.1%; in series [22] it was 2% and 4.1%; in the series filed under Rattus norvegicus [26] it was 0%. Also, the Toxicity is 0 in the series with Rattus norvegicus [16]; 0 in the series with Rattus norvegicus [17]; 0 in the series on Mus musculus [23]; 0 in the series on Rattus norvegicus [24]; “Positive” in the series on Rattus norvegicus [25]; 2 in the series with Mus musculus [27].
Turning to `CC(=O)Nc1ccc(O)cc1` [ACETAMINOPHEN], the Total excretion was 0.7% and 0.6% in [28]; 3.3% and 1.5% in [29]; 0% in series [30]; 0% in series [31]; 0% in [32]; 0% in [33]. In addition, the Total excretion in [34] was 11.9% and 12.1%; in [35], 2.9% and 10.4%; in [36] it was 64% and 58.4%; in series [37], 13.8% and 13.3%; in series [38], 3.5% and 3.8%; in [42], 0%. The Toxicity in the series with Mus musculus [39] came out at 3; in the series with Mus musculus [40], 2; in the series on Mus musculus [41] it was 0; in the series with Mus musculus [43], 0.
